For assay [1], the target named is T1, Androgen receptor (Homo sapiens, UniProt P10275).
T1 sequence (P10275 whole entry): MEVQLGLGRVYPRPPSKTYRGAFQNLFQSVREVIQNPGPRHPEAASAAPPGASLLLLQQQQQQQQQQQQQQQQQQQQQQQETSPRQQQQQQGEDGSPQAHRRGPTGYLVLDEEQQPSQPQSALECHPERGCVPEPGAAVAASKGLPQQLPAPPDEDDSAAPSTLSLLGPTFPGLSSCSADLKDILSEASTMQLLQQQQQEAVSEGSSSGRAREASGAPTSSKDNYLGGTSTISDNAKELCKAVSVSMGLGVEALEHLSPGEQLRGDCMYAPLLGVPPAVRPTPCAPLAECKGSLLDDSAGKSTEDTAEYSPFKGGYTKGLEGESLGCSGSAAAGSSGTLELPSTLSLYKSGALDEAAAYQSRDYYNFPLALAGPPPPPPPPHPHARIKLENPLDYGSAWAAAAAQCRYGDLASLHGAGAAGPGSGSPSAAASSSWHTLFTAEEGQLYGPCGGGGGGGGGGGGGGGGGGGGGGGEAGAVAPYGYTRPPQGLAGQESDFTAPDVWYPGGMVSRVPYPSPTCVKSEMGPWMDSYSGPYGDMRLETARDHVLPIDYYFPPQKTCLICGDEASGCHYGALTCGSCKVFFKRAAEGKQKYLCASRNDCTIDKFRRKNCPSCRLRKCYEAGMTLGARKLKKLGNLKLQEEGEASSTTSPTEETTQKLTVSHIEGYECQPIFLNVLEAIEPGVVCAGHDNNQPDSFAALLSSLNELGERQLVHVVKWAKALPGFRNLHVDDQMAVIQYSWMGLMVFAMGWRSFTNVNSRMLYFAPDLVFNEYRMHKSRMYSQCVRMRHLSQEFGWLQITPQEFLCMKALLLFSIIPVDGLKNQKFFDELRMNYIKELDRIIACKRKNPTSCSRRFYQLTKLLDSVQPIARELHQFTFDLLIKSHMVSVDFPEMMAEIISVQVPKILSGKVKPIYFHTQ

For assay [2], the target named is T2, Progesterone receptor (Homo sapiens) (UniProt P06401).
T2 sequence (whole entry): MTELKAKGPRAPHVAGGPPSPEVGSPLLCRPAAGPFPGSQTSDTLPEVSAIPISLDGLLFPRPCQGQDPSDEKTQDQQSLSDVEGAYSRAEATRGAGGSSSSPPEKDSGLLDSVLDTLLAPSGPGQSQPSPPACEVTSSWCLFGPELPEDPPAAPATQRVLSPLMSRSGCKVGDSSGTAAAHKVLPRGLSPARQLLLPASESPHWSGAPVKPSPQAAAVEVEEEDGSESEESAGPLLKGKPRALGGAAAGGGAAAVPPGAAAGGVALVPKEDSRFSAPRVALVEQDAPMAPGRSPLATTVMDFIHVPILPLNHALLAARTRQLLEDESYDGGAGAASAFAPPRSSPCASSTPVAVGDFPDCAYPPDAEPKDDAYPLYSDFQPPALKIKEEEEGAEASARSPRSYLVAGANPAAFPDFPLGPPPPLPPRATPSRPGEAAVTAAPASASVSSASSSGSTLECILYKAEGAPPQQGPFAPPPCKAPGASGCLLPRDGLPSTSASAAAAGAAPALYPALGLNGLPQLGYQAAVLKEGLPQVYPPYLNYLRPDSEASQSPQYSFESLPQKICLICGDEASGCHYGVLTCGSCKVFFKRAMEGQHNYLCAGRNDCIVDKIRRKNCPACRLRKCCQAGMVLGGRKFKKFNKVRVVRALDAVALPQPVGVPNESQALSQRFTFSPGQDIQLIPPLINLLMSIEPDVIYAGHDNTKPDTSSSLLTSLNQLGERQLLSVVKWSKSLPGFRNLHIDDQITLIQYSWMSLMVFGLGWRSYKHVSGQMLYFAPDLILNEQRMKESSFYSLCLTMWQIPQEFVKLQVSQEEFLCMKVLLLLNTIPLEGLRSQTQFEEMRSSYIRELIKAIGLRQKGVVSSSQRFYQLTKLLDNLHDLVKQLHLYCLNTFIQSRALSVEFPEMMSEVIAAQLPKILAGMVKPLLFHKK
Description: Human progesterone receptor (hPR) antagonist efficacy was determined as a function (%) of maximal inhibition of progesterone at EC50 value. The format is functional. The method in brief:
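hPR antagonist-mode cotransfection in CV-1 cells transiently transfected by calcium phosphate coprecipitation with hPR plasmid, MTV-LUC reporter, pRS-β-Gal and filler DNA. […] Values come from one, two, or at least three experiments in triplicate.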

Assay [3] concerns the target T1, Androgen receptor. This is another data set of the same source.
In a further assay the target is T3, Glucocorticoid receptor (Homo sapiens, UniProt P04150).
T3 sequence (P04150 whole entry): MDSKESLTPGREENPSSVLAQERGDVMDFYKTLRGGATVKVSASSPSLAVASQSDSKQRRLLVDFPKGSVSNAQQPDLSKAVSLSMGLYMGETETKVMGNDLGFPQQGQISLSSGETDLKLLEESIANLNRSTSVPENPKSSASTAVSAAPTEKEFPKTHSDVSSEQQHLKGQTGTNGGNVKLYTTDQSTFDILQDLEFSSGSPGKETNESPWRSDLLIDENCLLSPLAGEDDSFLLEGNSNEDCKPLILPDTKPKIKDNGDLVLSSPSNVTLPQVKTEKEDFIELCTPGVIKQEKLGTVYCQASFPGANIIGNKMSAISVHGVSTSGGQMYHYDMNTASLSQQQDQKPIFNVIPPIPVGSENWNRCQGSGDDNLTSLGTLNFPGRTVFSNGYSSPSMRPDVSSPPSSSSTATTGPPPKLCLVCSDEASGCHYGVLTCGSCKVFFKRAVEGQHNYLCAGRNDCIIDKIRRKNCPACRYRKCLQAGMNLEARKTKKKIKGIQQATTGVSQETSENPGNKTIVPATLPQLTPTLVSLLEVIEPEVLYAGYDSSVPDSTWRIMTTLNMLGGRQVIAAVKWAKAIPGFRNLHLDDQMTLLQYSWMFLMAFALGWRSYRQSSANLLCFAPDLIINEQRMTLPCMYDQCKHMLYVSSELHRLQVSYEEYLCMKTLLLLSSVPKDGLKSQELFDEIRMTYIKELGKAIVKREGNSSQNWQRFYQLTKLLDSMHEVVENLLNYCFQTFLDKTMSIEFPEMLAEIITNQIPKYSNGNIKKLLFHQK

The target of the next assay is T4, Progesterone receptor (Homo sapiens, UniProt P06401).
T4 sequence (P06401 whole entry): T2 sequence (whole entry)
Description: Antagonistic activity was determined in Human progesterone receptor(hPR) of CV-1 cells in cotransfection assay. Type of assay: functional, cell-based.

A further assay concerns the target Estrogen receptor (Homo sapiens, UniProt Q92731+P03372). In words: Antagonistic activity was determined in Human estrogen receptor(hER) of CV-1 cells in cotransfection assay. The format is functional, cell-based.

These results are taken from ChEMBL document CHEMBL1131454 (J Med Chem, 1998).

pIC50, pKi: −log10 of the molar value.

A word on the pKi: it is the negative decadic logarithm of the Ki, by convention in mol/L. A low value points to a large Ki. As a reminder, the pIC50 is the IC50 on a negative log10 scale, so that one unit is a factor of ten. A lower pIC50 goes with a large IC50. As usually defined, the IC50 is the concentration needed to halve the response being measured. A high value points to weaker potency. `CC1=CC(C)(C)Nc2ccc3c(c21)C(c1cccc(C(F)(F)F)c1)Oc1ccccc1-3` (configuration not stated) showed a pKi at Androgen receptor [1] of 6.10. Besides, in assay [2], the Efficacy is under 20%. The pIC50 at Androgen receptor [3] is 6.50; against Glucocorticoid receptor, 6.30; on Progesterone receptor, under 5.00. The IC50 on Estrogen receptor was determined as 1537 nM.
In turn, `CC1=CC(C)(C)Nc2ccc3c(c21)C(c1ccc(Cl)c(F)c1)Oc1ccccc1-3` (configuration not stated) showed a pKi at Androgen receptor [1] of 5.84. In assay [2], the Efficacy was under 20%. Also, the values for the pIC50 against Androgen receptor [3], against Glucocorticoid receptor and at Progesterone receptor were 5.66, 6.77 and under 5.00, respectively. Also, the IC50 against Estrogen receptor stood at 1449 nM.
At Androgen receptor [1], `CC1=CC(C)(C)Nc2ccc3c(c21)C(c1cc(Cl)cc(Cl)c1)Oc1ccccc1-3` (configuration not stated) gave a negative logarithm of the Ki (pKi) of 5.59. The molecule also showed an Efficacy in assay [2] of under 20%. Further, the pIC50 is 5.96 on Androgen receptor [3], 6.65 against Glucocorticoid receptor and under 5.00 on Progesterone receptor. For the same molecule, at Estrogen receptor, the half-maximal inhibitory concentration (IC50) is over 10000 nM.
The molecule `CC1=CC(C)(C)Nc2ccc3c(c21)C(c1ccc(Br)cc1)Oc1ccccc1-3` (configuration not stated) showed a pKi at Androgen receptor [1] of under 5.00. The molecule also returned an Efficacy in assay [2] of 42%. The values for the pIC50 at Androgen receptor [3], against Glucocorticoid receptor and at Progesterone receptor were 6.32, 6.94 and 5.50, respectively. Moreover, the IC50 at Estrogen receptor is listed as over 10000 nM.
In turn, `CC1=CC(C)(C)Nc2ccc3c(c21)C(c1cc(C)cc(Br)c1)Oc1ccccc1-3` (configuration not stated) gave a negative logarithm of the Ki (pKi) on Androgen receptor [1] of 5.46. For the same molecule, in assay [2], the Efficacy turned out to be 31%. Further, the pIC50 is 5.91 at Androgen receptor [3], 6.78 against Glucocorticoid receptor and 5.96 against Progesterone receptor. Further, the IC50 against Estrogen receptor was 1037 nM.
`CC1=CC(C)(C)Nc2ccc3c(c21)C(c1ccc(Cl)c(C)c1)Oc1ccccc1-3` (configuration not stated) showed a pKi at Androgen receptor [1] of 5.73. The same molecule displayed an Efficacy in assay [2] of under 20%. The values for the pIC50 against Androgen receptor [3], against Glucocorticoid receptor and on Progesterone receptor were 5.85, 6.56 and under 5.00, respectively. At Estrogen receptor, this molecule showed an IC50 of 1220 nM.
For the molecule `CC1=CC(C)(C)Nc2ccc3c(c21)C(c1cccc(Cl)c1)Oc1ccccc1-3` (configuration not stated), the pKi on Androgen receptor [1] is 5.82. Further, the Efficacy in assay [2] amounted to 37%. Also, the results for the negative-log IC50 (pIC50) against Androgen receptor [3], at Glucocorticoid receptor and against Progesterone receptor were 6.60, 6.87 and 6.03, respectively. The IC50 at Estrogen receptor came to 1480 nM.
Consider `CC1=CC(C)(C)Nc2ccc3c(c21)C(c1cccc(Br)c1)Oc1ccccc1-3` (configuration not stated), for which the negative-log Ki (pKi) at Androgen receptor [1] was 5.67. For the same molecule, the Efficacy in assay [2] amounted to 41%. Besides, the results for the negative logarithm of the IC50 (pIC50) against Androgen receptor [3], on Glucocorticoid receptor and against Progesterone receptor were 6.40, 6.58 and 5.94, respectively. For the same molecule, the IC50 on Estrogen receptor worked out at 1095 nM.
`CC1=CC(C)(C)Nc2ccc3c(c21)C(c1ccc(Cl)c(Cl)c1)Oc1ccccc1-3` (configuration not stated) had a negative-log Ki (pKi) on Androgen receptor [1] of 5.23. This molecule also had an Efficacy in assay [2] of 42%. Besides, the pIC50 against Androgen receptor [3] is 6.02; at Glucocorticoid receptor it was 7.10; on Progesterone receptor, 6.14. The half-maximal inhibitory concentration (IC50) against Estrogen receptor turned out to be 2632 nM.
On to `CC1=CC(C)(C)Nc2ccc3c(c21)C(c1ccc(C)cc1)Oc1ccccc1-3` (configuration not stated), for which, at Androgen receptor [1], the pKi was 5.63. In assay [2], the Efficacy is 38%. Moreover, the values for the pIC50 at Androgen receptor [3], against Glucocorticoid receptor and at Progesterone receptor were 5.91, 6.53 and 6.60, respectively. For the same molecule, the IC50 on Estrogen receptor amounted to 2395 nM.
At Androgen receptor [1], `CC1=CC(C)(C)Nc2ccc3c(c21)C(c1ccc(Cl)cc1)Oc1ccccc1-3` (configuration not stated) gave a pKi of 5.57. The Efficacy in assay [2] turned out to be 31%. In addition, the pIC50 on Androgen receptor [3] was 5.81; against Glucocorticoid receptor, 6.47; against Progesterone receptor, 6.22. Also, the IC50 against Estrogen receptor was 1803 nM.
Molecule `CC1=CC(C)(C)Nc2ccc3c(c21)C(c1ccc(C)c(F)c1)Oc1ccccc1-3` (configuration not stated) showed a pKi at Androgen receptor [1] of 5.80. The same molecule yielded an Efficacy in assay [2] of under 20%. In addition, the values for the pIC50 against Androgen receptor [3], at Glucocorticoid receptor and on Progesterone receptor were 5.91, 6.73 and under 5.00, respectively. Also, the IC50 against Estrogen receptor is 1449 nM.
